Active and inactive are the calls of the source. Cut-off read from the data, not from the text of the source, unless noted: active = inhibition above about 30%; inactive = the rest.
Key:
[1] = SK-BR-3 cell growth inhibitors, pilot screen, 24 h, human (AID 572;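 active = viability at or below 10% of carrier control in both of two separate runs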;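 note: compound exposure lasted between 18 and 24 h rather than exactly 24 h; 100% = carrier-treated control wells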); conditions: SK-BR-3 viability, CellTiter-Glo luminescence, at 10 µM, stronger effect = lower value
[2] = HUVEC growth inhibition – cell-based, human, primary screen (AID 575;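 active = viability at or below 30% in both replicate assays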;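 note: 100% = median of untreated cell wells with 0.1% DMSO on each plate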); conditions: HUVEC proliferation, CellTiter-Glo luminescence, 72 h; at 10 µM; stronger effect = lower value
Method in brief: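 material = primary HUVEC, no more than 12 passages | input = 1250 cells per well | controls = vehicle and MePR control wells | measured by = CTG luminescence | times = 72 h compound incubation | format = collagen-coated 384-well format | read-out = % viability vs DMSO wells | doses = single 10 µM dose, 0.1% DMSO, from 5x medium stock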

[3] = growth inhibitors of H69AR lung tumor, primary screen, human, duplicate replicates (AID 580;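 active = viability at or under a set limit in both replicates, limit being median viability minus 3 SD, cut at about 48% in these data, passing the limit was not always enough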;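 note: 100% = mean luminescence of untreated wells and 0% = no signal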); conditions: H69AR lung tumor cells viability, ATP luminescence, 72 h; at 10 µM; stronger effect = lower value
[4] = reversal of MRP1-mediated doxorubicin resistance, pilot screen, H69AR cells, doxorubicin co-treatment (AID 601;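 active = viability loss from added drug above about 55%, and viability with drug at most 40%, in both replicates, limit read from the data, passing the limit was not always enough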); conditions: CellTiter-Glo, 72 h, at 10 µM; for differential viability (reversal): stronger effect = higher value
[5] = 384-well plate pilot, post-Golgi transport modulator project, inhibition of yeast transport mutant growth (AID 636; in the data active = inhibition above about 31%); conditions: absorbance 615 nm, about 18 h, stronger effect = higher value
[6] = growth suppression of yeast trafficking mutant, preliminary HTS, modulators of trafficking downstream of Golgi apparatus project, 1536-format plate, OD 615 nm (AID 637); conditions: yeast transport mutant growth, absorbance 615 nm, 18 h; stronger effect = higher value
[7] = H69AR cells + 2 uM doxorubicin, measured here: viability with 2 uM doxorubicin, stronger effect = lower value
[8] = H69AR cells, compound alone cytotoxicity

Compound | viability [1] | viability [2] | viability [3] | differential viability (reversal) ([4]; H69AR cells + 2 uM doxorubicin) | viability [4, 7] [%] | viability [4, 8] [%] | inhibition [5] | inhibition [6]
CCN(CC)CCOC(=O)C1(c2ccc(OC)c(OC)c2)CCCC1 | 89% (inactive) | 99.6% (inactive) | 82.7% (inactive) | 2.25% (inactive) | 80.5 | 82.7 | -5.14% (inactive) | 1.45% (inactive)
Cc1cccc(N(C)C(=S)Oc2ccc3ccccc3c2)c1 | 89% (inactive) | 109% (inactive) | 97.1% (inactive) | 13% (inactive) | 84.1 | 97.1 | 0.26% (inactive) | 1.83% (inactive)
Cc1cc(=O)oc2ccc(OCC(=O)N(Cc3ccc(F)cc3)Cc3ccco3)cc12 | 91% (inactive) | 50.9% (inactive) | 72% (inactive) | 11.6% (inactive) | 60.5 | 72 | -2.47% (inactive) | -9.35% (inactive)
O=C(Nc1ccc2c(c1)OCO2)N1CCN(c2ncccn2)CC1 | 126% (inactive) | 106% (inactive) | 85.5% (inactive) | -22.1% (inactive) | 108 | 85.5 | -8.49% (inactive) | -1.64% (inactive)
CCO/C([O-])=N/c1c[n+](N2CCOCC2)no1 | 81% (inactive) | 95.9% (inactive) | 86.7% (inactive) | -3.3% (inactive) | 90 | 86.7 | 1.3% (inactive) | 2.33% (inactive)
N/C(=N/O)c1nc(N2CCCCC2)nc(N2CCCCC2)n1 | 115% (inactive) | 80.5% (inactive) | 94.9% (inactive) | -0.21% (inactive) | 95.1 | 94.9 | -0.65% (inactive) | -0.98% (inactive)
Cc1nnc(SCCCn2c(N3CCCCC3)nc3c2c(=O)[nH]c(=O)n3C)s1 | 104% (inactive) | 92% (inactive) | 97.4% (inactive) | 10.2% (inactive) | 87.1 | 97.4 | -6.03% (inactive) | 4% (inactive)
NC(=O)c1ccsc1NC(=O)COC(=O)Cc1ccsc1 | 87% (inactive) | 100% (inactive) | 110% (inactive) | -0.11% (inactive) | 110 | 110 | -4.25% (inactive) | 1.27% (inactive)
O=C(c1ccccc1-c1nc(-c2ccccc2)no1)N1CCCC1 | 105% (inactive) | 120% (inactive) | 90.9% (inactive) | 9.27% (inactive) | 81.6 | 90.9 | -5.07% (inactive) | -3.23% (inactive)
O=C1NC(c2cccnc2)C(C(=O)c2cccs2)C(O)(C(F)(F)F)N1 (stereo not drawn) | 116% (inactive) | 113% (inactive) | 103% (inactive) | 4.9% (inactive) | 97.7 | 103 | -0.27% (inactive) | -0.18% (inactive)
O=C(Nc1ccc(Br)c2cccnc12)c1ccc(Cn2cc(Cl)cn2)o1 | 156% (inactive) | 43% (inactive) | 87.4% (inactive) | 9.23% (inactive) | 78.2 | 87.4 | -1.56% (inactive) | -3.44% (inactive)
Cc1ccc2c(C(=O)CN3CCSCC3)c(C)[nH]c2c1 | 120% (inactive) | 91.8% (inactive) | 74.2% (inactive) | -0.745% (inactive) | 75 | 74.2 | -3.07% (inactive) | -3.82% (inactive)
COc1ccc(Cn2nnnc2C(c2ccccn2)N2CCN(c3cc(Cl)ccc3C)CC2)cc1 (stereo not drawn) | 101% (inactive) | 73.1% (inactive) | 77.3% (inactive) | -7.71% (inactive) | 85 | 77.3 | -2.43% (inactive) | 31.6% (active)
O=C(NCC(=O)N(Cc1cccs1)C(C(=O)NC1CCCC1)c1ccncc1)c1ccco1 (stereo not drawn) | 102% (inactive) | 109% (inactive) | 85.7% (inactive) | 2.2% (inactive) | 83.5 | 85.7 | -0.54% (inactive) | 16.4% (inactive)
CC(=O)C1=C(O)C(=O)N(C2CCCCC2)C1c1ccccc1 (stereo not drawn) | 107% (inactive) | 98.6% (inactive) | 97.3% (inactive) | 10.9% (inactive) | 86.4 | 97.3 | -8.08% (inactive) | 5.32% (inactive)
COc1ccc(C(=O)Nc2ccc(S(=O)(=O)Nc3onc(C)c3C)cc2)cc1 | 91% (inactive) | 108% (inactive) | 117% (inactive) | 23.6% (inactive) | 93.4 | 117 | -2.03% (inactive) | -0.91% (inactive)
O=C(CN1CCN(c2nc(-c3ccc(Cl)cc3)cs2)CC1)NCc1ccco1 | 67% (inactive) | 95.6% (inactive) | 97.9% (inactive) | 3.06% (inactive) | 94.8 | 97.9 | -5.07% (inactive) | -2.18% (inactive)
CC(N)C12CC3CC(C1)CC(C(C)N)(C3)C2 (stereo not drawn) | 87% (inactive) | 110% (inactive) | 101% (inactive) | 11.4% (inactive) | 89.4 | 101 | -3.6% (inactive) | -4.18% (inactive)

Compound | viability [1] | viability [2] | viability [3] | differential viability (reversal) ([4]; H69AR cells + 2 uM doxorubicin) | viability [4, 7] [%] | viability [4, 8] [%] | inhibition [5] | inhibition [6]
CC(=O)[C@@]1(O)CC[C@H]2[C@@H]3C[C@H](C)C4=CC(=O)C=C[C@]4(C)[C@@]3(F)[C@@H](O)C[C@@]21C | 100% (inactive) | 92.3% (inactive) | 93.2% (inactive) | -9.97% (inactive) | 103 | 93.2 | -0.91% (inactive) | 7.83% (inactive)
CCCCCn1c(CN2CCN(c3cccc(Cl)c3)CC2)nc2c1c(=O)n(C)c(=O)n2C | 97% (inactive) | 69.2% (inactive) | 88% (inactive) | 38.5% (inactive) | 49.5 | 88 | 7.7% (inactive) | 11.6% (inactive)
Cc1cc(C)nc(SC2=CS(=O)(=O)c3ccccc32)n1 | 102% (inactive) | 73.5% (inactive) | 14.8% (active) | -7.5% (inactive) | 22.3 | 14.8 | -1.2% (inactive) | -1.27% (inactive)
Cc1cc(=O)n2[nH]c(-c3ccc(Cl)cc3)cc2n1 | 108% (inactive) | 75.8% (inactive) | 99.2% (inactive) | 8.53% (inactive) | 90.7 | 99.2 | -4.66% (inactive) | 5.45% (inactive)
Cc1cc(C)cc(NC(=O)CN(C)S(=O)(=O)c2cnc[nH]2)c1 | 113% (inactive) | 104% (inactive) | 100% (inactive) | 8.86% (inactive) | 91.3 | 100 | -2.13% (inactive) | -6.36% (inactive)
CCOC(=O)c1cc2c(=O)n3cccc(C)c3nc2n(CC2CCCO2)c1=NC(C)=O (stereo not drawn) | 94% (inactive) | 109% (inactive) | 81.3% (inactive) | 61.6% (active) | 19.6 | 81.3 | -5.14% (inactive) | 0.91% (inactive)
COC(=O)c1ccc(-c2ccco2)n1Cc1nc(-c2ccc(OC)c(OC)c2)oc1C | 125% (inactive) | 25.9% (active) | 48.8% (active) | -8.4% (inactive) | 57.2 | 48.8 | -4.32% (inactive) | 4.73% (inactive)
Cc1ccc(N2CCN(c3ccc(C)cc3)C(CC(=O)O)C2=O)cc1 (stereo not drawn) | 92% (inactive) | 98.2% (inactive) | 97.4% (inactive) | 4.25% (inactive) | 93.2 | 97.4 | -5.89% (inactive) | -3.23% (inactive)
Cc1nc(N)[nH]c(=O)c1CCC(=O)OCC(C)C | 107% (inactive) | 89.7% (inactive) | 91.2% (inactive) | -2.31% (inactive) | 93.5 | 91.2 | -0.78% (inactive) | -0.66% (inactive)
O=C(Nc1nnc(C2CCCC2)s1)C1CCN(S(=O)(=O)c2ccc(Cl)cc2)CC1 | 92% (inactive) | 94.4% (inactive) | 72.3% (inactive) | 3.83% (inactive) | 68.5 | 72.3 | -5.87% (inactive) | -5.64% (inactive)
C[C@@H]1C[C@H]2[C@@H]3C[C@H](F)C4=CC(=O)C=C[C@]4(C)[C@@]3(F)[C@@H](O)C[C@]2(C)[C@@]1(O)C(=O)COC(=O)C(C)(C)C | 103% (inactive) | 76.9% (inactive) | 79.5% (inactive) | -7.82% (inactive) | 87.3 | 79.5 | -3.38% (inactive) | -11.3% (inactive)
C=CCN=C1SCC(=O)N1S(=O)(=O)c1ccc(C)cc1 | 88% (inactive) | 89.1% (inactive) | 113% (inactive) | 13.6% (inactive) | 99.4 | 113 | -4.73% (inactive) | 1.64% (inactive)
CN(C)CCCC1(c2ccc(F)cc2)OCc2cc(C#N)ccc21 (stereo not drawn) | 79% (inactive) | 73.3% (inactive) | 103% (inactive) | 17.6% (inactive) | 85.7 | 103 | -1.56% (inactive) | -2.5% (inactive)
CC(=O)Nc1ccc(NC(=O)Cn2cc3c(n2)CCC(C)C3)cc1 (stereo not drawn) | 108% (inactive) | 103% (inactive) | 90.6% (inactive) | -4.05% (inactive) | 94.6 | 90.6 | -8.24% (inactive) | -8.73% (inactive)
CN(CC(=O)Nc1cccnc1)S(=O)(=O)c1cc(Cl)ccc1Cl | 104% (inactive) | 105% (inactive) | 91.7% (inactive) | -7.51% (inactive) | 99.2 | 91.7 | -0.14% (inactive) | 6.73% (inactive)
COCC(=O)n1nc(NCc2ccc(OC)cc2)nc1NCc1ccc(OC)cc1 | 116% (inactive) | 105% (inactive) | 99.8% (inactive) | 9.29% (inactive) | 90.5 | 99.8 | 53.3% (active) | 28.6% (inactive)
O=S(=O)(c1ccc(N2CCN(c3ccc(F)cc3)CC2)cc1)N1CCCC1 | 111% (inactive) | 77.2% (inactive) | 75.7% (inactive) | -4.83% (inactive) | 80.6 | 75.7 | -0.91% (inactive) | 15.4% (inactive)
O=S1(=O)C=C(Oc2ccc(F)cc2)c2ccccc21 | 100% (inactive) | 101% (inactive) | 92.5% (inactive) | 4.02% (inactive) | 88.5 | 92.5 | -7.03% (inactive) | 1.27% (inactive)

Reference: PubChem BioAssay
